# Measured values from ChEMBL document CHEMBL4673268, “The optimization of a novel selective antagonist for human M muscarinic acetylcholine receptor” (Bioorg Med Chem Lett, 2020).
# Active and inactive are the calls of the source. The rule behind the calls is not given here.
# What was measured:
# [1] = target: Muscarinic acetylcholine receptor M3 (Homo sapiens, UniProt P20309); test: Displacement of [3H]-NMS from muscarinic M3 receptor (unknown origin) expressed in CHO-K1 cell membranes assessed as inhibition constant by radioligand competition analysis; set-up: species or system Cell membrane
# Chain of Muscarinic acetylcholine receptor M3 (P20309 whole entry): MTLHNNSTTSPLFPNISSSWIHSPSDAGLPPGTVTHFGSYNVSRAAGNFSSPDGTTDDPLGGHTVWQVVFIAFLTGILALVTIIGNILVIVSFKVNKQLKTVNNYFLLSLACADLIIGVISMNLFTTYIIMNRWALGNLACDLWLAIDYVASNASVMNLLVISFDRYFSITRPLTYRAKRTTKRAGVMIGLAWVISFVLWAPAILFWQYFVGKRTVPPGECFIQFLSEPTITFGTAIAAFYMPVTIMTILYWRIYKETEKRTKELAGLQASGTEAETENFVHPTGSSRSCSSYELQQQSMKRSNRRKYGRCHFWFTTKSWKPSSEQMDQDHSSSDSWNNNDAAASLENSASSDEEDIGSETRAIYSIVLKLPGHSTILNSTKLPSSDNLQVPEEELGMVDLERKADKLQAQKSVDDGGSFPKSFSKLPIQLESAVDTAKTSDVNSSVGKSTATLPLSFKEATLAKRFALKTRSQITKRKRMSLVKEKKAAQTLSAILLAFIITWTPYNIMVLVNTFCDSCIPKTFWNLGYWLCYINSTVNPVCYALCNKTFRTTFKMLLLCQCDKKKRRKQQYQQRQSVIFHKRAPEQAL
# Outline: (§1)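 Inhibition constants came from radioligand competition binding. Acetylcholine and atropine were included as positive controls for competitive binding. Values are given as mean ± SEM.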
# [2] = target: T1, Muscarinic acetylcholine receptor M1 (Homo sapiens, UniProt P11229); test: Displacement of [3H]-NMS from muscarinic M1 receptor (unknown origin) expressed in CHO-K1 cell membranes assessed as inhibition constant by radioligand competition analysis; set-up: species or system Cell membrane; outline: as §1
# T1 sequence (P11229 whole entry): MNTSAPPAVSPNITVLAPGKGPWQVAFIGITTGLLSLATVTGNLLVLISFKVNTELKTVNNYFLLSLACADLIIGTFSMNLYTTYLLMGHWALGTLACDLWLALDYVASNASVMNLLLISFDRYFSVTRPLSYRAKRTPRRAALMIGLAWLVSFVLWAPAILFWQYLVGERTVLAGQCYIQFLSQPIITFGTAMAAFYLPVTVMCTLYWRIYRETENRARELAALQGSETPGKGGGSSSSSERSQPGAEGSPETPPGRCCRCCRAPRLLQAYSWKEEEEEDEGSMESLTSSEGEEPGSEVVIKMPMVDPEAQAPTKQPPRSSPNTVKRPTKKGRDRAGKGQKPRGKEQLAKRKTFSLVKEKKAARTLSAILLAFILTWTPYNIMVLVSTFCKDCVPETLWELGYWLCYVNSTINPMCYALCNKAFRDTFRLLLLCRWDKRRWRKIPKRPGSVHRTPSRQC
# [3] = target: T2, Muscarinic acetylcholine receptor M2 (Homo sapiens, UniProt P08172); test: Displacement of [3H]-NMS from muscarinic M2 receptor (unknown origin) expressed in CHO-K1 cell membranes assessed as inhibition constant by radioligand competition analysis; set-up: species or system Cell membrane
# T2 sequence (P08172 whole entry): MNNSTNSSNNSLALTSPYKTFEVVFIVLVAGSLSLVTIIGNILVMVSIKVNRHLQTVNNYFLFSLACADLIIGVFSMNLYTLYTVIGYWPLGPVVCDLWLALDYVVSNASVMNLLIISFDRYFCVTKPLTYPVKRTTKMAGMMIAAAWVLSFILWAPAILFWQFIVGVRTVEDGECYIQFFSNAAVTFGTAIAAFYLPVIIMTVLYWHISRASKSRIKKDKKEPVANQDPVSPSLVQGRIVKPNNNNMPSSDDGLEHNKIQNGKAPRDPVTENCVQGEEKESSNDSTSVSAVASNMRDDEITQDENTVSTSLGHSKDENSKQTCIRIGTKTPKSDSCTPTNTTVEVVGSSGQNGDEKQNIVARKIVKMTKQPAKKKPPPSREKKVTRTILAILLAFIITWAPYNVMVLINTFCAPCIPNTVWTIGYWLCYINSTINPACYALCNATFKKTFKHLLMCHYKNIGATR
# [4] = target: T3, Muscarinic acetylcholine receptor M4 (Homo sapiens, UniProt P08173); test: Displacement of [3H]-NMS from muscarinic M4 receptor (unknown origin) expressed in CHO-K1 cell membranes assessed as inhibition constant by radioligand competition analysis; set-up: species or system Cell membrane; outline: as §1
# T3 sequence (P08173 whole entry): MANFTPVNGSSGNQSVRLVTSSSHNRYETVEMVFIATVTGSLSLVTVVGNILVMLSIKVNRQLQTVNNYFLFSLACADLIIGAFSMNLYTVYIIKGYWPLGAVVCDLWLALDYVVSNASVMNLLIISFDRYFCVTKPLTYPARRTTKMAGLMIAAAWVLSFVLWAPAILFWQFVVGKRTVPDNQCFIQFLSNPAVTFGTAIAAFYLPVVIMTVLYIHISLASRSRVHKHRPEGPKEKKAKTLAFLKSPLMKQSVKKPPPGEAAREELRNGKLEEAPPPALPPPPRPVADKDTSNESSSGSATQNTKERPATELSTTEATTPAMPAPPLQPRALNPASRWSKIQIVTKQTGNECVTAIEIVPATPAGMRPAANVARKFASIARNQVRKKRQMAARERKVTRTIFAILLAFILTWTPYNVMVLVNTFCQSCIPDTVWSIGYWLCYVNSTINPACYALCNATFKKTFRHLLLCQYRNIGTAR
# [5] = target: T2, Muscarinic acetylcholine receptor M2; test: Antagonist activity at human muscarinic M2 receptor expressed in CHO cells co-expressing Galpha15 assessed as inhibition of acetylcholine-induced calcium mobilization relative to acetylcholine; assay type: functional, cell-based
# [6] = target: T4, Muscarinic acetylcholine receptor M2 (Homo sapiens) (UniProt P08172); test: Antagonist activity at muscarinic M2 receptor (unknown origin) at 100 uM by acetylcholine titration assay; conditions: filed as antagonist
# T4 sequence (whole entry): T2 sequence (P08172 whole entry)
# Outline: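 Acetylcholine titration curves were run in a radioligand binding format, without and with test ligand at 100 μM. A rightward shift of the ACh curve was taken to indicate negative allosteric modulation, and no shift to indicate orthosteric antagonism.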
SMILES,Ki [1] [µM],Ki [2] [µM],Ki [3] [µM],Ki [4] [µM],IC50 [5] [µM],Activity [6]
O=C(CCN1CCCc2ccccc21)N1CCCCC1CO (centres undefined),31.6,11.5,3.63,7.24,10.7,–
O=C(CCN1CCCc2ccccc21)N1CCCC(CO)C1 (centres undefined),5.25,1.45,0.617,1.74,0.759,–
O=C(CN1CCc2ccc(F)cc21)N1CCCC1,95.5,> 100,50.1,> 100,75.9,–
CC1Cc2ccccc2N1CC(=O)N1CCCCC1 (centres undefined),> 100,–,> 100,> 100,> 100,Active
CC1CCc2ccccc2N1CC(=O)N1CCCCC1 (centres undefined),52.5,28.2,3.63,8.91,7.41,–
CC1Cc2ccccc2N1CC(=O)N1CCCC1 (centres undefined),79.4,100,21.4,74.1,> 100,Active
O=C(CCN1CCCc2ccccc21)N1CCC[C@H]1CO,43.7,14.1,5.13,12.9,17.4,–
O=C(CN1CCCc2ccc(O)cc21)N1CCCCC1,> 100,> 100,–,87.1,–,–
O=C(CCN1CCCc2ccccc21)Nc1ccc(Cl)cc1,10.7,5.62,3.31,10.7,1.41,–
O=C(CCN1CCCc2ccccc21)N1CCC1,11.5,4.47,1.7,5.75,12,–
Cn1ccc(NC(=O)CCN2CCCc3ccccc32)n1,25.7,7.59,3.31,8.71,0.977,–
O=C(CCN1CCCc2ccccc21)N1CCCC1,2.88,1.05,0.288,1.58,1.82,–
CC(C)(C)OC(=O)N1CCN(CC(=O)n2c3ccccc3c3ccccc32)CC1,21.9,12.9,22.9,25.7,18.6,–
O=C(CN1CCCc2cnccc21)N1CCCCC1,60.3,> 100,40.7,58.9,> 100,–
O=C(CCN1CCCc2ccccc21)NC1CCCCC1,1.74,0.229,–,0.158,–,–
CC1CCN(C(=O)CCN2CCCc3ccccc32)CC1,0.977,0.302,–,0.288,–,–
CCn1c2ccccc2c2ccc(NCC(=O)N3CCCCC3)cc21,44.7,43.7,–,91.2,–,–
O=C(CCN1CCCc2ccccc21)N1CCC(O)CC1,33.1,23.4,13.2,17,15.1,–
O=C(CN1CCc2ccc(Br)cc21)N1CCCCC1,> 100,> 100,> 100,> 100,> 100,–
O=C(CCN1CCCc2ccccc21)N1CCCC1CO (centres undefined),32.4,14.1,5.13,11.7,19.1,–
CC1CCCC(C)N1C(=O)CCN1CCCc2ccccc21 (centres undefined),55,27.5,–,17.8,–,–
COC1CN(C(=O)CCN2CCCc3ccccc32)C1,32.4,17.4,3.55,15.8,20.4,–

SMILES,Ki [1] [µM],Ki [2] [µM],Ki [3] [µM],Ki [4] [µM],IC50 [5] [µM],Activity [6]
CC1CCCN(C(=O)CCN2CCCc3ccccc32)C1 (centres undefined),2.88,0.603,0.407,0.776,1.51,–
O=C(CCN1CCCc2ccccc21)NC1CCCC1,2.57,0.245,–,0.257,–,–
O=C(CCN1CCCc2ccccc21)Nc1nccs1,> 100,1.12,–,58.9,–,–
O=C(CN1CCCc2ccccc21)N1CCCC1,7.41,2.88,0.389,1.38,0.617,–
O=C(CCN1CCCc2ccccc21)NCc1cccs1,7.24,0.646,0.646,2.14,1.02,–
O=C(CCN1CCCc2ccccc21)NCc1cccc(F)c1,12.9,2.04,–,6.46,–,–
O=C(CCN1CCCc2ccccc21)Nc1ccccc1,0.776,0.263,–,0.214,–,–
O=C(O)C1CCCN1C(=O)CCN1CCCc2ccccc21 (centres undefined),4.57,1.05,0.575,0.891,0.776,–
O=C(CCN1CCCc2ccccc21)Nc1cccc2ccccc12,26.3,9.33,0.912,4.07,0.339,–
O=C(CN1CCCc2ccccc21)N1CCCCC1,11,2.88,0.417,1.23,0.437,–
O=C(CCN1CCCc2ccccc21)N1CCCC(O)C1 (centres undefined),53.7,33.1,6.17,18.6,29.5,–
O=C(CCN1CCCc2ccccc21)NCc1ccco1,12,2.63,1.23,4.37,1.12,–
CC1CCCCN1C(=O)CCN1CCCc2ccccc21 (centres undefined),8.51,6.31,3.24,5.25,3.16,–
Cc1ccc2c(c1)CCCN2CC(=O)N1CCCCC1,66.1,17.8,18.6,21.4,24.5,–
CC1CCCCN1CC(=O)n1c2ccccc2c2ccccc21 (centres undefined),> 100,> 100,95.5,> 100,52.5,–
C[C@@H]1CCC[C@H](C)N1C(=O)CCN1CCCc2ccccc21,3.55,1.15,–,1.12,–,–
Cn1ccc2c(NC(=O)CCN3CCCc4ccccc43)cccc21,> 100,5.01,2.29,12,0.427,–
O=C(CN1CCCc2cnccc21)N1CCCC1,85.1,93.3,43.7,> 100,> 100,–
CC1CCc2ccccc2N1CC(=O)N1CCCC1 (centres undefined),> 100,44.7,2.45,6.31,4.9,–
O=C(CCN1CCCc2ccccc21)Nc1ccc(O)cc1F,> 100,> 100,64.6,> 100,> 100,–
O=C(CCN1CCCc2ccccc21)N1CCC(O)C1 (centres undefined),> 100,51.3,16.6,50.1,70.8,–
O=C(CCN1CCCc2ccccc21)Nc1cccnn1,29.5,14.1,–,14.1,–,–
